Laboratory results published in ChEMBL document CHEMBL4028857, “Anchimerically Activated ProTides as Inhibitors of Cap-Dependent Translation and Inducers of Chemosensitization in Mantle Cell Lymphoma” (J Med Chem, 2017).
Active and inactive are the calls of the source. No cut-off for these calls is given here.

Columns and labels:
[1] = biological target: Eukaryotic translation initiation factor 4E (Homo sapiens) (UniProt P06730); test: Inhibition of eIF4E in human GRANTA-519 cells assessed as increase in p27 protein expression after 48 hrs by Western blot method; format: cell-based
Eukaryotic translation initiation factor 4E (Homo sapiens), sequence (P06730 whole entry): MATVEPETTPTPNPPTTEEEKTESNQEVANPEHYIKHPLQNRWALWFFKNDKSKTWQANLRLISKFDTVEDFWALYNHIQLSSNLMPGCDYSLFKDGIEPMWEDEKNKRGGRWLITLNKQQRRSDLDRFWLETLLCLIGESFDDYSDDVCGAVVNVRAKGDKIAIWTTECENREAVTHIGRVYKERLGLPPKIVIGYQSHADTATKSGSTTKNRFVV
Summary of the method: (§1)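 MCL lines treated 48 h with compound; protein quantified and Western blotted with eIF4E, eIF4G, actin, c-Myc and Bcl-2 antibodies.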

[2] = biological target: Eukaryotic translation initiation factor 4E (Homo sapiens) (UniProt P06730); test: Inhibition of eIF4E in human Z138 cells assessed as disruption of interaction between protein and mRNA 5'-cap at 10 to 100 uM by m7GTP pull-down assay; format: cell-based
Summary of the method: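 Eight to ten million treated MCL cells washed in cold PBS, lysed in cap binding buffer, and eIF4E binding captured on m7GTP-Sepharose beads (pull-down).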

Granta-519 [3] = test: Antiproliferative activity against human GRANTA-519 cells after 48 hrs by Annexin V/propidium iodide based flow cytometric analysis; format: functional, cell-based; conditions: Granta-519, 48 h
Summary of the method: (§2)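 MCL lines treated 48 h with compound re-added daily (alone or with co-drug; ibrutinib 25 µM), then survival assessed by Annexin V/PI flow cytometry.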

[4] = biological target: Eukaryotic translation initiation factor 4E-binding protein 1 (Homo sapiens) (UniProt Q13541); test: Inhibition of 4EBP1 phosphorylation at Thr 37/46 residues in human Mino cells at 100 uM after 48 hrs by Western blot analysis; format: cell-based; summary of the method: as §1
Eukaryotic translation initiation factor 4E-binding protein 1 (Homo sapiens), sequence (Q13541 whole entry): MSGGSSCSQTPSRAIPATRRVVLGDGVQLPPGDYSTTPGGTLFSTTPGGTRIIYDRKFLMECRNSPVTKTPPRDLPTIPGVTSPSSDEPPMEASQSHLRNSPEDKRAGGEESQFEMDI

Granta-519 [5] = test: Antiproliferative activity against human GRANTA-519 cells preincubated for 48 hrs followed by thymidine addition measure after 16 hrs by Thymidine incorporation assay; format: functional, cell-based
Summary of the method: (§3)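 MCL lines treated 48 h with compound re-added daily, alone or with co-drug (ibrutinib 25 µM where used), then thymidine added for a further 16 h; proliferation read as thymidine incorporation.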

[6] = biological target: Eukaryotic translation initiation factor 4E (Homo sapiens) (UniProt P06730); test: Inhibition of eIF4E in human Mino cells assessed as down regulation of c-Myc protein expression at 100 uM after 48 hrs by Western blot analysis; format: cell-based; summary of the method: as §1
[7] = Half life in Sprague-Dawley rat at 2.5 mg/kg, iv by LC-MS/MS analysis; format: ADME, organism-based; conditions: in vivo
Summary of the method: (§4)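 Female Sprague-Dawley rats (250-274 g, n=3, catheterized femoral/jugular veins) dosed once p.o. by gavage (25 mg/kg) then, after a 3-day washout, i.v. (2.5 mg/kg). Formulation: 10 mg/mL in 0.5% aqueous CMC with 5% DMSO. Serial blood draws to 480 min into K2EDTA; plasma protein-precipitated with acetonitrile plus internal standards; LC-MS/MS (positive MRM); non-compartmental PK; %F from dose-normalized AUC per rat.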

[8] = (§5) Antiproliferative activity against human Mino cells preincubated for 48 hrs followed by thymidine addition measure after 16 hrs by Thymidine incorporation assay; format: functional, cell-based; summary of the method: as §3
Mino = test: as §5; format: functional, cell-based; summary of the method: as §3
Rattus norvegicus = test: Cmax in Sprague-Dawley rat assessed as 9-((2R,3R,4S,5R)-5-(((((2-(1H-Indol-3-yl)ethyl)amino)-(hydroxy)phosphoryl)oxy)methyl)-3,4-dihydroxytetrahydrofuran-2-yl)-2-amino-7-(2-(4-chlorophenoxy)ethyl)-6-oxo-6,9-dihydro-1H-purin-7-ium level at 25 mg/kg, po measured at 30 mins post dose by LC-MS/MS analysis; format: ADME, organism-based; design: dose 25 mg/kg, route oral; conditions: in vivo, 0.5 h; summary of the method: as §4
[9] = biological target: Eukaryotic translation initiation factor 4E-binding protein 1 (Homo sapiens) (UniProt Q13541); test: Inhibition of 4EBP1 phosphorylation at Ser 65 residues in human Mino cells at 100 uM after 48 hrs by Western blot analysis; format: cell-based; summary of the method: as §1
[10] = Cytotoxicity against human Mino cells assessed as reduction in cell survival at 100 uM after 48 hrs in presence of dexamethasone by Annexin V/propidium iodide based flow cytometric analysis; summary of the method: as §2
[11] = Cytotoxicity against human Mino cells assessed as reduction in cell survival at 100 uM after 48 hrs in presence of ibrutinib by Annexin V/propidium iodide based flow cytometric analysis; summary of the method: as §2
[12] = Cmax in Sprague-Dawley rat at 25 mg/kg, po measured at 30 mins post dose by LC-MS/MS analysis; format: ADME, organism-based; design: dose 25 mg/kg, route oral; conditions: in vivo; summary of the method: as §4
[13] = biological target: Eukaryotic translation initiation factor 4E (Homo sapiens) (UniProt P06730); test: Inhibition of eIF4E in human Mino cells assessed as down regulation of c-Myc protein expression after 48 hrs by Western blot method; format: cell-based; summary of the method: as §1
[14] = biological target: Eukaryotic translation initiation factor 4E (Homo sapiens) (UniProt P06730); test: Inhibition of eIF4E in human GRANTA-519 cells assessed as down regulation of c-Myc protein expression after 48 hrs by Western blot method; format: cell-based; summary of the method: as §1
[15] = Antiproliferative activity against human Mino cells at 200 uM preincubated for 48 hrs followed by thymidine addition measure after 16 hrs by Thymidine incorporation assay; format: functional; summary of the method: as §3
[16] = AUC (0 to 8 hrs) in Sprague-Dawley rat plasma at 25 mg/kg, po by LC-MS/MS analysis; format: ADME, organism-based; design: time < 8 hr, dose 25 mg/kg, route oral; summary of the method: as §4
[17] = Half life in Sprague-Dawley rat plasma at 150 uM at pH 7.4 by RP-LCMS analysis; format: ADME
Summary of the method: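 Pooled female Sprague-Dawley rat plasma, pre-warmed 2 min at 37 °C, incubated with compound in triplicate at 37 °C to follow deprotection and half-life.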

[18] = biological target: Eukaryotic translation initiation factor 4E (Homo sapiens) (UniProt P06730); test: Inhibition of eIF4E in human Mino cells assessed as potentiation of ibrutinib induced antiproliferation at 100 uM preincubated for 48 hrs followed by thymidine addition measure after 16 hrs by Thymidine incorporation assay; format: cell-based; summary of the method: as §3
[19] = Half life in HEPES buffer at 80 uM at pH 2 by RP-HPLC analysis; format: physicochemical
Summary of the method: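 Compound at 80 µM in 20 mM HEPES (pH 7.2 or 2.0) incubated at 37 °C; aliquots analyzed by RP-HPLC at 0, 1, 4, 6, 12, 18 and 24 h to follow methylthioalkyl deprotection and derive half-life.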

[20] = biological target: Eukaryotic translation initiation factor 4E (Homo sapiens) (UniProt P06730); test: Inhibition of eIF4E in human Mino cells assessed as potentiation of doxorobucin induced antiproliferation at 100 uM preincubated for 48 hrs followed by thymidine addition measure after 16 hrs by Thymidine incorporation assay; format: cell-based; summary of the method: as §3
[21] = biological target: Eukaryotic translation initiation factor 4E-binding protein 1 (Homo sapiens) (UniProt Q13541); test: Inhibition of 4EBP1 phosphorylation at Ser 65 residues in human Mino cells at 100 uM after 48 hrs in presence of ibrutinib by Western blot analysis; format: cell-based; summary of the method: as §1
[22] = biological target: Eukaryotic translation initiation factor 4E (Homo sapiens) (UniProt P06730); test: Inhibition of eIF4E in human Mino cells assessed as down regulation of Bcl-2 expression at 50 to 200 uM after 48 hrs by Western blot method; format: cell-based; summary of the method: as §1
Z-138 = test: Antiproliferative activity against human Z138 cells preincubated for 48 hrs followed by thymidine addition measure after 16 hrs by Thymidine incorporation assay; format: functional, cell-based; summary of the method: as §3
Granta-519 [23] = test: Prodrug activation in human GRANTA-519 cells assessed as 9-((2R,3R,4S,5R)-5-(((((2-(1H-Indol-3-yl)ethyl)amino)-(hydroxy)phosphoryl)oxy)methyl)-3,4-dihydroxytetrahydrofuran-2-yl)-2-amino-7-(2-(4-chlorophenoxy)ethyl)-6-oxo-6,9-dihydro-1H-purin-7-ium formation per 5 million cells at 150 uM after 12 hrs by LC-MS/MS analysis; format: cell-based; conditions: granta-519, 12 h
Summary of the method: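 Five million MCL cells in RPMI/10% FBS with penicillin, streptomycin and L-glutamine were exposed to compound (150 µM) for 12 h at 37 °C. Cells were washed in cold PBS, extracted in MeOH/NH4OAc (60:40) with 80 fmol internal standards, freeze-thawed three times, then filtered and dried. Residue was taken up in HEPES for LC-MS/MS, quantified against an internal-standard curve.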

inhibition [1]: Dose-dependent effect | inhibition [2]: Active | inhibition [4]: inactive | inhibition [6]: Active | half-life [7]: 1.32 h | Cmax (Rattus norvegicus): 6 ng/mL | inhibition [9]: inactive | Cmax [12]: 5 ng/mL | inhibition [13]: Dose-dependent effect | inhibition [14]: Dose-dependent effect | AUC(0-t) at 8 h [16]: 28.3 ng·h/mL | half-life at 150 µM [17]: 7.2 h | inhibition [18]: Active | half-life at 80 µM [19]: 5 h | inhibition [20]: Active | inhibition [21]: Active | inhibition [22]: inactive | Drug metabolism (Granta-519 [23]): 0.33 pmol
Structure (SMILES): CSCCOP(=O)(NCCc1c[nH]c2ccccc12)OC[C@H]1O[C@@H](n2c[n+](CCOc3ccc(Cl)cc3)c3c(=O)[nH]c(N)nc32)[C@H](O)[C@@H]1O (some centres not stated)
IC50 (Granta-519 [3]): > 200 µM | Activity (Granta-519 [5]): Dose-dependent effect | IC50 (Granta-519 [5]): 50 µM | IC50 [8]: 50 µM | Activity (Mino): Dose-dependent effect | Activity [10]: Toxic | Activity [11]: Toxic | Activity [15]: 100% | Activity (Z-138): Dose-dependent effect
